From ChEMBL document CHEMBL5724801, “EUbOPEN Chemogenomics Library - Multiplex” (2024)
Values joined by “and” are separate entries in the source; they are usually repeats but may differ in a detail not shown here. Identical values can stand only once.

Test system: U2OS
Assay: Multiplex assay against U2OS
Assay type: toxicity, cell-based
Conditions: human
In short: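 Tubulin, mitochondrial-mass and membrane-permeability phenotypes are per cents of healthy-nucleus cells. Cells were gated by CellPathfinder machine learning into Hoechst high-intensity objects or normal cells, normal cells into healthy, pyknosed or fragmented nuclei, and pyknosed cells into mitotic or apoptotic. Before that, live cells stained at seeding with Hoechst33342, BioTracker Green Microtubule Cytoskeleton Dye, MitoTracker Red and Annexin V Alexa Fluor 680 were imaged on a CQ1 microscope at 37°C and 5% CO2 after compound addition.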

[1] = 12 h, 1 µM, compound concentration 1 uM
[2] = 12 h, 10 µM, compound concentration 10 uM
[3] = 24 h, 1 µM, compound concentration 1 uM
[4] = 24 h, 10 µM, compound concentration 10 uM
[5] = 48 h, 1 µM, compound concentration 1 uM
[6] = 48 h, 10 µM, compound concentration 10 uM

Question: Which “Population Apoptotic (%)” value [1] does the source give for CNc1nc(NCc2ncccn2)c2c(-c3ccc4ncccc4c3)c[nH]c2n1 here?
Answer: 34.88% and 46.15%

Question: And the “Population Fragmented Nuclei (%)” value [1]?
Answer: 1.68% and 0.68%

Question: What about the “Population Healthy Nuclei (%)” value [1] of the same compound?
Answer: 88.01% and 90.48%

Question: What about the “Population Hoechst High Intensity Objects (%)” value [1] of the same compound?
Answer: 0%

Question: What about the “Population Membrane Permeable-Phenotype (%)” value [1] of the same compound?
Answer: 1.36% and 3.01%

Question: What about the “Population Mitochondria Different-Phenotype (%)” value [1] of the same compound?
Answer: 0% and 4.51%

Question: And the “Population Mitotic Cells (%)” value [1]?
Answer: 65.12% and 53.85%

Question: And the “Population Normal (%)” value [1]?
Answer: 100%

Question: And the “Population Pyknosed Nuclei (%)” value [1]?
Answer: 10.31% and 8.84%

Question: What about the “Population Tubulin-Different-Phenotype (%)” value [1] of the same compound?
Answer: 0.82% and 0.75%

Question: What about the “Total Cell Count” value [1] of the same compound?
Answer: 417 and 147

Question: What about the “Population Apoptotic (%)” value [2] of the same compound?
Answer: 30.95% and 40%

Question: What about the “Population Fragmented Nuclei (%)” value [2] of the same compound?
Answer: 0.88% and 3.14%

Question: What about the “Population Healthy Nuclei (%)” value [2] of the same compound?
Answer: 86.76% and 84.28%

Question: What about the “Population Hoechst High Intensity Objects (%)” value [2] of the same compound?
Answer: 0%

Question: What about the “Population Membrane Permeable-Phenotype (%)” value [2] of the same compound?
Answer: 6.44% and 8.21%

Question: What about the “Population Mitotic Cells (%)” value [2] of the same compound?
Answer: 69.05% and 60%

Question: And the “Population Normal (%)” value [2]?
Answer: 100%

Question: What about the “Population Pyknosed Nuclei (%)” value [2] of the same compound?
Answer: 12.35% and 12.58%

Question: And the “Population Tubulin-Different-Phenotype (%)” value [2]?
Answer: 6.78% and 4.48%

Question: What about the “Total Cell Count” value [2] of the same compound?
Answer: 340 and 159

Question: What about the “Population Apoptotic (%)” value [3] of the same compound?
Answer: 48.89% and 42.86%

Question: And the “Population Fragmented Nuclei (%)” value [3]?
Answer: 2.09% and 2.01%

Question: What about the “Population Healthy Nuclei (%)” value [3] of the same compound?
Answer: 90.09% and 83.92%

Question: And the “Population Hoechst High Intensity Objects (%)” value [3]?
Answer: 0%

Question: What about the “Population Membrane Permeable-Phenotype (%)” value [3] of the same compound?
Answer: 0.58% and 1.2%

Question: And the “Population Mitochondria Different-Phenotype (%)” value [3]?
Answer: 0.19% and 6.59%

Question: And the “Population Mitotic Cells (%)” value [3]?
Answer: 51.11% and 57.14%

Question: What about the “Population Normal (%)” value [3] of the same compound?
Answer: 100%

Question: What about the “Population Pyknosed Nuclei (%)” value [3] of the same compound?
Answer: 7.83% and 14.07%

Question: What about the “Population Tubulin-Different-Phenotype (%)” value [3] of the same compound?
Answer: 0.58% and 0.6%

Question: What about the “Total Cell Count” value [3] of the same compound?
Answer: 575 and 199

Question: And the “Population Apoptotic (%)” value [4]?
Answer: 29.41% and 43.75%

Question: And the “Population Fragmented Nuclei (%)” value [4]?
Answer: 2.37% and 4.04%

Question: What about the “Population Healthy Nuclei (%)” value [4] of the same compound?
Answer: 89.57% and 87.88%

Question: And the “Population Hoechst High Intensity Objects (%)” value [4]?
Answer: 0%

Question: What about the “Population Membrane Permeable-Phenotype (%)” value [4] of the same compound?
Answer: 1.59% and 2.3%

Question: And the “Population Mitotic Cells (%)” value [4]?
Answer: 70.59% and 56.25%

Question: What about the “Population Normal (%)” value [4] of the same compound?
Answer: 100%

Question: And the “Population Pyknosed Nuclei (%)” value [4]?
Answer: 8.06% and 8.08%

Question: What about the “Population Tubulin-Different-Phenotype (%)” value [4] of the same compound?
Answer: 2.12% and 1.15%

Question: What about the “Total Cell Count” value [4] of the same compound?
Answer: 422 and 198

Question: What about the “Population Apoptotic (%)” value [5] of the same compound?
Answer: 45% and 54.29%

Question: What about the “Population Fragmented Nuclei (%)” value [5] of the same compound?
Answer: 3.04% and 1.19%

Question: What about the “Population Healthy Nuclei (%)” value [5] of the same compound?
Answer: 87.45% and 88.36%

Question: And the “Population Hoechst High Intensity Objects (%)” value [5]?
Answer: 0%

Question: And the “Population Membrane Permeable-Phenotype (%)” value [5]?
Answer: 1.2% and 1.35%

Question: What about the “Population Mitochondria Different-Phenotype (%)” value [5] of the same compound?
Answer: 0.11% and 4.39%

Question: What about the “Population Mitotic Cells (%)” value [5] of the same compound?
Answer: 55% and 45.71%

Question: And the “Population Normal (%)” value [5]?
Answer: 100%

Question: And the “Population Pyknosed Nuclei (%)” value [5]?
Answer: 9.51% and 10.45%

Question: What about the “Population Tubulin-Different-Phenotype (%)” value [5] of the same compound?
Answer: 1.41% and 0.68%

Question: And the “Population Apoptotic (%)” value [6]?
Answer: 55.56% and 56%

Question: What about the “Population Fragmented Nuclei (%)” value [6] of the same compound?
Answer: 1.27% and 3.63%

Question: And the “Population Healthy Nuclei (%)” value [6]?
Answer: 89.84% and 88.12%

Question: And the “Population Hoechst High Intensity Objects (%)” value [6]?
Answer: 0%

Question: What about the “Population Membrane Permeable-Phenotype (%)” value [6] of the same compound?
Answer: 0.94% and 1.87%

Question: And the “Population Mitochondria Different-Phenotype (%)” value [6]?
Answer: 0.78% and 7.87%

Question: What about the “Population Mitotic Cells (%)” value [6] of the same compound?
Answer: 44.44% and 44%

Question: What about the “Population Normal (%)” value [6] of the same compound?
Answer: 100%

Question: And the “Population Pyknosed Nuclei (%)” value [6]?
Answer: 8.89% and 8.25%

Question: What about the “Population Tubulin-Different-Phenotype (%)” value [6] of the same compound?
Answer: 1.88% and 1.5%

Question: And the “Total Cell Count” value [6]?
Answer: 709 and 303
